Active and inactive are the calls of the source.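 The calls were made as follows, unless noted: active = duplicate-averaged activation above buffer control mean plus 5 SD of those controls; inactive = the rest.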
How the values were obtained:
[1] = nonspecific flux increase, KCNQ1-free cells – parental CHO cells, counter-screen for KCNQ1 potentiator project (AID 493006); settings: parental CHO-K1 cells, FluxOR thallium flux, at 10 µM; hits give high values;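 as to activation: fluorescence ratio of max minus min over baseline after K+ and Tl+ depolarization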
How it was run: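 Material: untransfected host CHO-K1 cells with FluxOR thallium dye. Timing: overnight 37 °C plating, 90 min RT dye, 20 min compound. Detection: kinetic FluxOR fluorescence, 10 s baseline, 110 s after stimulus. Read-out basis: max-minus-min fluorescence over baseline, percent of buffer-to-R-L3 span. Replicates: duplicate wells per compound, percent values averaged.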

[2] = target: Potassium voltage-gated channel subfamily KQT member 1 (Homo sapiens) (UniProt P51787); assay: enhancement of KCNQ1 channel thallium flux – FluxOR thallium flux, CHO cells, duplicates, confirmation (AID 493007;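 active = potentiation averaged over duplicate wells exceeding buffer-only control mean by more than 3 SD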;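 as to outcome: cells depolarized by a potassium plus thallium sulfate stimulus after compound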); settings: KCNQ1 cell line, FluxOR thallium flux fluorescence, at 10 µM; hits give high values, % of reference activator effect, buffer zero
Chain of Potassium voltage-gated channel subfamily KQT member 1 (Homo sapiens) (P51787 whole entry, looked up): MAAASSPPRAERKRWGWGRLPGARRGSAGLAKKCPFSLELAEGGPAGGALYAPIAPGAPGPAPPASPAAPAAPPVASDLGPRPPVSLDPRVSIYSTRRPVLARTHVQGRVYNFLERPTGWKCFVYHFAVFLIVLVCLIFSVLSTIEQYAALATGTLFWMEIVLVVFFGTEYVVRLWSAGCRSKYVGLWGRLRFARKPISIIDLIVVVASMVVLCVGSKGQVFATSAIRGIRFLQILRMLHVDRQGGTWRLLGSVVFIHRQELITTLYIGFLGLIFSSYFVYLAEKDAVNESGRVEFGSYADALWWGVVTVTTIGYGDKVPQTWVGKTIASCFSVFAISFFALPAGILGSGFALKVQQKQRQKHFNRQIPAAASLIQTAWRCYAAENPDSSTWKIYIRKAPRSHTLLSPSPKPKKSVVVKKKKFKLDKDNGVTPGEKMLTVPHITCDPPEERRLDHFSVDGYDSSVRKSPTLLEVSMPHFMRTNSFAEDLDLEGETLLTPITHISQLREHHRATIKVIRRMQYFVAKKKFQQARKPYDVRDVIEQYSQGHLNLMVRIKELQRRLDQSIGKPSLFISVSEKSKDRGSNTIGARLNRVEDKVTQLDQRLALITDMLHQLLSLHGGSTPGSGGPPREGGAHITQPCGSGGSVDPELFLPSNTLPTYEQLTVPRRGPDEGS
How it was run: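 Test system – KCNQ1-expressing CHO cell line · Incubation – FluxOR dye loading 90 min, compound exposure 20 min, room temperature · Detection – FluxOR Tl+ flux fluorescence, 10 s baseline plus 110 s recording · Controls – buffer-only wells as 0% and R-L3 activator as 100%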

[3] = target: Potassium voltage-gated channel subfamily KQT member 2 (Rattus norvegicus) (UniProt O88943); assay: KCNQ2 thallium flux enhancement – KCNQ2-CHO-K1 cells, selectivity assay for KCNQ1 potentiator project (AID 493009;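 active = mean duplicate potentiation above the buffer control mean plus 5 SD of buffer wells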;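 also: assay conditions were tuned for KCNQ1 rather than KCNQ2 modulators; signal is max minus min fluorescence divided by baseline after thallium stimulus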); settings: FluxOR thallium flux fluorescence, at 10 µM; hits give high values, scaled: buffer 0, activator control 100
Chain of Potassium voltage-gated channel subfamily KQT member 2 (Rattus norvegicus) (O88943 whole entry, looked up): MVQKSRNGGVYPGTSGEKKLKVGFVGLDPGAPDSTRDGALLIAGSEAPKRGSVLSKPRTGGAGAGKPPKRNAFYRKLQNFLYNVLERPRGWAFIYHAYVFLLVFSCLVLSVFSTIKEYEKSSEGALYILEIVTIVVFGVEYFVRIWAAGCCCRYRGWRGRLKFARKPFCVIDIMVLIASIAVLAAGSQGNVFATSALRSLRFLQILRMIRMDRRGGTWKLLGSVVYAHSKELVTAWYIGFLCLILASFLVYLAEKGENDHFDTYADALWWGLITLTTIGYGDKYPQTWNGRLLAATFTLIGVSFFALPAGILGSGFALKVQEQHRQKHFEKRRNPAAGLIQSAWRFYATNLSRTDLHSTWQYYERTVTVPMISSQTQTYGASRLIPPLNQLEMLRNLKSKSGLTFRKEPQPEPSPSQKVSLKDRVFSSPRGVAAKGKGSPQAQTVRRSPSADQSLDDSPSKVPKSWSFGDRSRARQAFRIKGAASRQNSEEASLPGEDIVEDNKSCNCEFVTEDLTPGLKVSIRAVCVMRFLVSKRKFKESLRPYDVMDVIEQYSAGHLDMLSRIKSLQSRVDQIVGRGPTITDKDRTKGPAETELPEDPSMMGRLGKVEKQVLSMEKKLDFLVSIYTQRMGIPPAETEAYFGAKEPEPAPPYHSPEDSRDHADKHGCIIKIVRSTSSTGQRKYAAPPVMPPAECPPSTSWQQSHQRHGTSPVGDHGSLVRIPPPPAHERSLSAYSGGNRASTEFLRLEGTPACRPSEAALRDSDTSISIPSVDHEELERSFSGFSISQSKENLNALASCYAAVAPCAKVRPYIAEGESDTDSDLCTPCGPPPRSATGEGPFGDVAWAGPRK

[4] = target: Potassium voltage-gated channel subfamily KQT member 1 (Homo sapiens) (UniProt P51787); assay: KCNQ1 activators by electrophysiology – IonWorks patch clamp, KCNQ1-CHO cells, orthogonal assay for KCNQ1 potentiator project, confirmation (AID 493184;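 active = current rise at least 3 SD above the untreated control mean in each of two repeat wells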;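 as to current potentiation: percent change of the same well's current before compound addition so 0% = no change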); settings: automated patch clamp current, at 10 µM; hits give high values
How it was run: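 Read-out: Percent current increase versus pre-compound level | Assay system: CHO cells carrying KCNQ1 | Measured by: Automated perforated-patch electrophysiology | Medium: External bath solution at pH 7.4 | Dosing: One dose, 10 µM final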

SMILES	outcome [1]	outcome [2]	outcome [3]	outcome [4]	activation [1]	potentiation [2]	potentiation [3]	current potentiation [4]
O=C(CCN1CCCCCC1)Nc1ccc(F)cc1	inactive	inactive	inactive	inactive	–	–	–	–
CCN1C(=O)/C(=C/c2ccc(C)s2)NC1=S	–	–	–	inactive	208% (active)	57.5% (active)	258% (active)	–
COc1cccc(C=NCC(C)N=Cc2cccc(OC)c2O)c1O (stereo not given)	inactive	inactive	inactive	inactive	–	–	–	–
O=C(Nc1nnc(C2=COCCO2)o1)c1ccc(Br)cc1	–	–	–	inactive	142% (active)	18% (active)	169% (active)	–
COC(=O)C1CCCN1C(=O)COc1ccc(Br)cc1Cl (stereo not given)	–	–	–	inactive	206% (active)	48.5% (active)	198% (active)	–
c1ccc2c(c1)OCC(CNc1ncnc3nc[nH]c13)O2 (stereo not given)	–	–	–	inactive	227% (active)	46% (active)	194% (active)	–
CCOC(=O)c1c(NS(=O)(=O)c2cccc(OC)c2)sc2c1CCC2	inactive	–	inactive	inactive	–	59% (active)	–	–
CN(C(=O)CSc1ncnc2sc(-c3ccccc3)cc12)C1CCS(=O)(=O)C1 (stereo not given)	–	–	–	inactive	529% (active)	176% (active)	501% (active)	–
O=C(c1ccccc1)N1CCCC(c2ccc(Cl)cc2)=N1	inactive	inactive	inactive	inactive	–	–	–	–
COc1ccccc1CNC(=O)COC(=O)c1nccnc1N	inactive	inactive	inactive	inactive	–	–	–	–
CCOC(=O)c1c(NC(=S)NC(=O)c2ccco2)sc2c1CCCC2	inactive	inactive	inactive	inactive	–	–	–	–
CCc1nc2sc3c(=O)[nH]cnc3c2c2c1CSC(C)(C)C2	inactive	inactive	inactive	inactive	–	–	–	–
CCC1(c2ccccc2)NC(=O)N(CC(=O)Nc2ccccc2C(=O)N2CCCCC2)C1=O (stereo not given)	inactive	inactive	inactive	inactive	–	–	–	–
Cc1sc(N/N=C/c2ccco2)nc1-c1ccccc1	inactive	inactive	inactive	inactive	–	–	–	–
CC(C)(C)c1cc(C(=O)NNC(=O)c2ccc(C(F)(F)F)cc2)no1	inactive	–	–	inactive	–	32% (active)	161% (active)	–
COc1ccc(-c2nc(=S)c3ccc4ccccc4c3[nH]2)cc1	–	–	–	inactive	207% (active)	83.5% (active)	180% (active)	–
CCOc1ccc2nc(/N=C/c3c(C)[nH]n(-c4ccc(C)cc4)c3=O)sc2c1	–	–	–	inactive	356% (active)	120% (active)	332% (active)	–
O=C(Nc1nc(=O)c2ccccc2s1)c1ccc(Cl)cc1	–	–	–	inactive	246% (active)	85.5% (active)	242% (active)	–
COC(=O)c1ccc(N2CCN(S(=O)(=O)c3ccc(Br)cc3)CC2)c([N+](=O)[O-])c1	inactive	inactive	inactive	inactive	–	–	–	–
CCOC(=O)c1c(C)[nH]c(=S)c(C#N)c1-c1ccc(Cl)cc1	–	–	–	inactive	150% (active)	34.5% (active)	170% (active)	–

SMILES	outcome [1]	outcome [2]	outcome [3]	outcome [4]	activation [1]	potentiation [2]	potentiation [3]	current potentiation [4]
Cc1ccc(Cl)cc1N1CCN(C(=O)c2ccc(CN3CCOCC3)cc2)CC1	inactive	inactive	inactive	inactive	–	–	–	–
Cc1ccc(/C(O)=C/C(=O)C(=O)NC23CC4CC(CC(C4)C2)C3)cc1	–	–	–	inactive	284% (active)	167% (active)	367% (active)	–
CC(C)c1nc(Cl)c(C#N)c2c1CCC2	inactive	inactive	inactive	inactive	–	–	–	–
COc1ccc(N/C=C/C(=O)c2cc(OC)c(OC)c(OC)c2)cc1	–	–	–	inactive	366% (active)	188% (active)	365% (active)	–
CC(=O)Nc1ccc(NC(=O)c2cccc(C(=O)OC(C)C)n2)cc1	inactive	inactive	inactive	inactive	–	–	–	–
CCOC(=O)/C(=C\c1cccnc1)C(=O)c1cc(C(C)=O)c(Nc2ccccc2)s1	inactive	inactive	inactive	inactive	–	–	–	–
CCNC(=S)N=Nc1c(O)n(Cc2ccc(Cl)cc2)c2ccccc12	inactive	–	–	inactive	–	37% (active)	172% (active)	–
CCOC(=O)c1ccc(N2C(=O)c3n[nH]c(C)c3C2c2ccccn2)cc1 (stereo not given)	inactive	inactive	inactive	inactive	–	–	–	–
COc1ccccc1OCCSc1nc2ccccc2n1CCC(=O)O	inactive	inactive	inactive	inactive	–	–	–	–
O=C(NC(=S)N1CCN(c2ccc(Cl)cc2[N+](=O)[O-])CC1)c1cccs1	–	–	–	inactive	188% (active)	61% (active)	244% (active)	–
COc1ccc(-n2cc(-c3ccccc3)c3c(=S)nc[nH]c32)cc1	–	–	–	inactive	137% (active)	38% (active)	172% (active)	–
COc1ccc(-c2nnc(Nc3nc4c(OC)cccc4s3)o2)cc1	–	–	–	inactive	468% (active)	164% (active)	392% (active)	–
CN(C)C(=S)NC(=O)c1cccc(Cl)c1	inactive	–	–	inactive	–	19% (active)	142% (active)	–
COc1ccc(NC(=O)Cc2nnc(SCC(=O)c3ccc(F)cc3)n2C)cc1	inactive	inactive	inactive	inactive	–	–	–	–
OCCN1CCN(CCCN2c3ccccc3Sc3ccc(Cl)cc32)CC1	inactive	inactive	inactive	inactive	–	–	–	–
O=C(CNCC1CCCCC1)Nc1ccc(OC(F)(F)F)cc1	inactive	inactive	inactive	inactive	–	–	–	–
COC(=O)c1cccnc1NC(=S)NC1CCCCC1	–	–	–	inactive	208% (active)	36.5% (active)	233% (active)	–
O=C(NC(=S)N1CCCc2ccccc21)c1ccccc1	inactive	inactive	–	inactive	–	–	148% (active)	–
Cc1cc(Br)ccc1OCC(=O)NNC(=O)C(=O)Nc1ccccc1	–	–	–	inactive	406% (active)	224% (active)	478% (active)	–
COc1ccc(C(=O)O/N=C(\N)Cc2ccc(Cl)cc2Cl)cc1OC	inactive	inactive	inactive	inactive	–	–	–	–

SMILES	outcome [1]	outcome [2]	outcome [3]	outcome [4]	activation [1]	potentiation [2]	potentiation [3]	current potentiation [4]
CCCCCn1c(=S)[nH]c2ncccc2c1=O	–	–	–	inactive	206% (active)	39.5% (active)	200% (active)	–
COc1ccc2oc(C(=O)OCC(=O)N3CC(C)OC(C)C3)c(C)c2c1 (stereo not given)	inactive	inactive	inactive	inactive	–	–	–	–
CCCOc1ccc(-c2c(=O)n(O)c3ccccc3[n+]2[O-])cc1	–	inactive	–	inactive	237% (active)	–	243% (active)	–
CSc1ccccc1NC(=O)c1ccc2c(c1)CCN2S(C)(=O)=O	inactive	inactive	inactive	inactive	–	–	–	–
CC(=O)Oc1c(-c2ccc(Br)o2)oc2ccccc2c1=O	–	–	–	inactive	480% (active)	109% (active)	482% (active)	–
NS(=O)(=O)c1ccc(CCNC(=O)COC(=O)c2cc([N+](=O)[O-])ccc2N2CCOCC2)cc1	inactive	inactive	inactive	inactive	–	–	–	–
Cc1ccc(N=Cc2cc(Br)cc(Cl)c2O)cc1	–	–	–	inactive	201% (active)	19% (active)	142% (active)	–
CCC/C=N/NC(=O)c1[nH]c2c([N+](=O)[O-])cccc2c1C	inactive	inactive	inactive	inactive	–	–	–	–
Cc1ccc2c(c1)C1CN(C)CCC1N2C(=S)NC(=O)c1ccc(Cl)cc1Cl (stereo not given)	–	–	–	inactive	194% (active)	50% (active)	217% (active)	–
CCC(C)c1ccccc1NC(=S)NC(=O)c1ccco1 (stereo not given)	–	–	–	inactive	400% (active)	114% (active)	431% (active)	–
COc1ccc(NC(=O)C(=O)NNC(=O)C(C)Oc2ccc(Cl)cc2Cl)cc1 (stereo not given)	–	–	–	inactive	481% (active)	177% (active)	492% (active)	–
O=C(O)C(c1ccccc1)N1C(=O)/C(=C\c2ccc(-c3ccc(Br)cc3)o2)SC1=S (stereo not given)	inactive	–	inactive	–	–	17.5% (active)	–	15% (active)
O=C(Nc1nnc(-c2ccc(F)cc2)o1)c1cc(Cl)sc1Cl	–	–	–	inactive	330% (active)	118% (active)	284% (active)	–
CC1Cc2ccccc2N1C(=S)NC(=O)C1(C)CC1(Cl)Cl (stereo not given)	–	–	–	inactive	236% (active)	72.5% (active)	267% (active)	–
Cc1ccc(C(=O)NCCC(=O)NCc2cc(=O)n(C)c(=O)n2C)cc1	inactive	inactive	inactive	inactive	–	–	–	–
O=C(O)CCC(=O)Nc1ccc(-c2nc3ccc(C(=O)c4ccccc4)cc3[nH]2)cc1	inactive	inactive	inactive	inactive	–	–	–	–
CCCCCCCCCCC[N+](C)(C)CC/C=C1/c2ccccc2Sc2ccc(Cl)cc21	–	–	inactive	inactive	184% (active)	64% (active)	–	–
CC(=O)c1ccc(OCc2cc(C(=O)N3CC[C@@H]4CCCC[C@H]4C3)no2)cc1	–	–	–	inactive	144% (active)	49% (active)	160% (active)	–
CCOC(=O)c1oc2c(CN3CCCCC3C)c(O)ccc2c(=O)c1-c1ccc(OC)c(OC)c1 (stereo not given)	inactive	inactive	inactive	inactive	–	–	–	–
CCOc1ccccc1NC(=S)NC(=O)c1ccco1	–	–	–	inactive	172% (active)	35% (active)	184% (active)	–

Source: PubChem BioAssay
